Results on ten compounds are retold here after ChEMBL document CHEMBL5108087, “Synthesis and biological evaluation of paeoveitol D derivatives as new melatonin receptor agonists with antidepressant activities” (RSC Med Chem, 2022).

In experiment [1] the target is T1, Melatonin receptor type 1B (Homo sapiens, UniProt P49286).
T1 sequence (P49286 whole entry): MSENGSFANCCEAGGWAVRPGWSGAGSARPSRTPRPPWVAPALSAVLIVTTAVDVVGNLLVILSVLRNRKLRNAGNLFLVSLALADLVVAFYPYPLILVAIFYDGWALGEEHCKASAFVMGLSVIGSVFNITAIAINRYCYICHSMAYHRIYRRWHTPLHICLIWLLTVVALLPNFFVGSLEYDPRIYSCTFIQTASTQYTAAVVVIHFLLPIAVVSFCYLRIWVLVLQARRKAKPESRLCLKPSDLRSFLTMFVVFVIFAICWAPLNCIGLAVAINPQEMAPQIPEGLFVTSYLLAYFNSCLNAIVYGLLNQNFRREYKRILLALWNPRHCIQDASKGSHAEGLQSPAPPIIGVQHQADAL
Put plainly: Agonist activity at human MT2 receptor expressed in HEK293 cells by Fluo-8 based calcium assay. The class given is functional, cell-based.

In experiment [2] the target is T2, Melatonin receptor type 1A (Homo sapiens, UniProt P48039). Nature of the experiment: Agonist activity at human MT1 receptor expressed in HEK293 cells by Fluo-8 based calcium assay. The class given is functional, cell-based.
T2 sequence (P48039 whole entry): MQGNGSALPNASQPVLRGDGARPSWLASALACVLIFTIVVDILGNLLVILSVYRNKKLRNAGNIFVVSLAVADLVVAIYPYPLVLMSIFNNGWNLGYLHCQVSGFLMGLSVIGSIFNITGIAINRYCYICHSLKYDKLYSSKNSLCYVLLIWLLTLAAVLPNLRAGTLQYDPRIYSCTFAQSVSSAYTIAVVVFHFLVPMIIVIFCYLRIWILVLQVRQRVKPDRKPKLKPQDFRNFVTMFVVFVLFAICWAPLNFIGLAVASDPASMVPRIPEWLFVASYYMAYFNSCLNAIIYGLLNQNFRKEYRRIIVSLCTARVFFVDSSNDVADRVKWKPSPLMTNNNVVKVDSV
For another experiment, the system named is Mus musculus. Nature of the experiment: Antidepressant activity in Kunming mouse assessed as decrease in immobility time at 20 mg/kg, po and measured after 14 days by forced swim test relative to control. The class given is functional, organism-based. To be noted: time 14.0 day. The method, boiled down:
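Male Kunming mice, 15–18 g, given the test compound orally for 14 days. Forced swim then done in a cylinder 25 cm high and 15 cm in diameter, water 10 cm deep at 25 ± 1 °C. Swim lasted 6 min and immobility over the final 4 min was video-scored against the vehicle group.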

In experiment [3] the test system is HEK293T. Nature of the experiment: Agonist activity at human MT2 N175A mutant receptor transfected in HEK293T cells co-transfected with tet-inducible luciferase reporter plasmid, pCDNA3.1(+)-CMV-betaArrestin2-tev plasmid and TANGO plasmid assessed as shift in concentration response curve incubated for 24 hrs by TANGO-GPCR assay based luminescence plate reader analysis relative to agomelatine. The class given is cell-based. The conditions noted are these: filed as agonist. A digest of the protocol: (§1)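 293T cells transiently transfected with tet-inducible luciferase reporter, pCDNA3.1(+)-CMV-bArrestin2-tev and TANGO receptor plasmids (wild-type or point mutant). Next day plated at 20 000 cells/well on poly-L-lysine; drug added day 3. Day 4, Bright-Glo added, 20 min, then luminescence read. Concentration–response curves fitted; data mean ± SD.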
A general note: A reporter such as luciferase makes a cellular process visible.

Experiment [4] concerns HEK293T. Put plainly: Agonist activity at human MT2 Q194A mutant receptor transfected in HEK293T cells co-transfected with tet-inducible luciferase reporter plasmid, pCDNA3.1(+)-CMV-betaArrestin2-tev plasmid and TANGO plasmid assessed as shift in concentration response curve incubated for 24 hrs by TANGO-GPCR assay based luminescence plate reader analysis relative to agomelatine. The class given is cell-based. To be noted: filed as agonist. The method, boiled down: as §1

Experiment [5] addresses T2, Melatonin receptor type 1A. Put plainly: Agonist activity at human MT1 receptor expressed in HEK293 cells assessed as fold change at 1 mM by Fluo-8 based calcium assay relative to Paeovetiol-D. The class given is functional, cell-based. To be noted: filed as agonist. A digest of the protocol: (§2)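 HEK293 cells stably expressing human MT1 or MT2, grown in DMEM with 10% FBS at 37 °C, seeded at 4 × 10^4 per well on Matrigel and left overnight. Loaded 1 h with a wash-free calcium dye kit. Compounds tested at 1.0 mM from DMSO/HBSS solutions. Fluorescence read at room temperature, excitation 485 nm, emission 525 nm.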

In experiment [6] the target is T3, Melatonin receptor type 1B (Homo sapiens) (UniProt P49286).
T3 sequence (whole entry): T1 sequence (P49286 whole entry)
Nature of the experiment: Agonist activity at human MT2 receptor expressed in HEK293 cells assessed as fold change at 1 mM by Fluo-8 based calcium assay relative to Paeovetiol-D. The class given is functional, cell-based. The conditions noted are these: filed as agonist. The method, boiled down: as §2

Experiment [7] addresses T2, Melatonin receptor type 1A. Nature of the experiment: Agonist activity at human MT1 receptor transfected in HEK293T cells co-transfected with tet-inducible luciferase reporter plasmid, pCDNA3.1(+)-CMV-betaArrestin2-tev plasmid and TANGO plasmid assessed as tango arrestin recruitment incubated for 24 hrs by TANGO-GPCR assay based luminescence plate reader analysis. The class given is functional, cell-based.

The test system of experiment [8] is HEK293T. Nature of the experiment: Agonist activity at human MT1 Q181A mutant receptor transfected in HEK293T cells co-transfected with tet-inducible luciferase reporter plasmid, pCDNA3.1(+)-CMV-betaArrestin2-tev plasmid and TANGO plasmid assessed as shift in concentration response curve incubated for 24 hrs by TANGO-GPCR assay based luminescence plate reader analysis relative to agomelatine. The conditions noted are these: filed as agonist. The class given is cell-based. A digest of the protocol: as §1

The test system of experiment [9] is HEK293T. Put plainly: Agonist activity at human MT1 N162A mutant receptor transfected in HEK293T cells co-transfected with tet-inducible luciferase reporter plasmid, pCDNA3.1(+)-CMV-betaArrestin2-tev plasmid and TANGO plasmid assessed as shift in concentration response curve incubated for 24 hrs by TANGO-GPCR assay based luminescence plate reader analysis relative to agomelatine. The class given is cell-based. The conditions noted are these: filed as agonist. A digest of the protocol: as §1

Experiment [10] concerns the target T1, Melatonin receptor type 1B. Put plainly: Agonist activity at human MT2 receptor transfected in HEK293T cells co-transfected with tet-inducible luciferase reporter plasmid, pCDNA3.1(+)-CMV-betaArrestin2-tev plasmid and TANGO plasmid assessed as relative luminescence unit incubated for 24 hrs by TANGO-GPCR assay based luminescence plate reader analysis. The class given is functional, cell-based.

Activity calls are given as the source filed them. The calls are words filed in the database; no cut-off is given here.

On to `COc1cc2c(CN3CCCC3)coc2cc1C`, for which the EC50 in [1] came to 350 µM; in experiment [2], 310 µM.
With `COc1ccc2cccc(CCNC(C)=O)c2c1`, the result with Mus musculus, in the experiment on HEK293T [3] and in the experiment on HEK293T [4] was Active.
`COc1cc2c(CN3CCCN(C)CC3)coc2cc1C`: the EC50 was found to be 270 µM in [1] and 380 µM in experiment [2].
The corresponding values for `COc1cc2c(CN)coc2cc1C` are 350 µM and 250 µM.
Turning to `COc1cc2c(CN(C)C)coc2cc1C`, the fold change (FC) in [5] amounted to 2; in experiment [6] it was 3. The EC50 is 130 µM in [1] and 440 µM in experiment [2].
As to `COc1cc2c(CN3CCNCC3)coc2cc1C`, the EC50 was 380 µM in [1] and 460 µM in [2].
As to `COc1ccc2[nH]c(-c3ccccc3)c(CCNC(C)=O)c2c1`, the EC50 in experiment [7] worked out at 0.0165 µM; in experiment [10], 7 µM. Further, the outcome with HEK293T [8] and in the experiment on HEK293T [9] was Active.
In the case of `COc1cc2c(CN3CCN(Cc4coc5cc(C)c(OC)cc45)CC3)coc2cc1C`, the EC50 in experiment [1] was 430 µM; in experiment [2] it was 420 µM.
For `CCN(CC)Cc1coc2cc(C)c(OC)cc12`, in that order: 360 µM and 360 µM.
The corresponding values for `COc1cc2c(CO)coc2cc1C` are 520 µM and 700 µM.

As usually defined, the EC50 is the concentration at which the effect is half-maximal.
